High-throughput results: PubChem BioAssay, several laboratories
The full list was thinned out, with hits kept by preference.
NOD2 RIPK2 PPI: blocks binding of human NOD2 to RIPK2. O43353. CHO BLA complementation NOD2-RIPK2, CCF4 ratio. inhibition, % at 4.98 µM. actives 0.38% (n = 360,000). AID 624267; in the data active = inhibition above about 21%;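 note: 0% = vehicle only and 100% = reference blocker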
Target sequence (O43353 whole entry, looked up): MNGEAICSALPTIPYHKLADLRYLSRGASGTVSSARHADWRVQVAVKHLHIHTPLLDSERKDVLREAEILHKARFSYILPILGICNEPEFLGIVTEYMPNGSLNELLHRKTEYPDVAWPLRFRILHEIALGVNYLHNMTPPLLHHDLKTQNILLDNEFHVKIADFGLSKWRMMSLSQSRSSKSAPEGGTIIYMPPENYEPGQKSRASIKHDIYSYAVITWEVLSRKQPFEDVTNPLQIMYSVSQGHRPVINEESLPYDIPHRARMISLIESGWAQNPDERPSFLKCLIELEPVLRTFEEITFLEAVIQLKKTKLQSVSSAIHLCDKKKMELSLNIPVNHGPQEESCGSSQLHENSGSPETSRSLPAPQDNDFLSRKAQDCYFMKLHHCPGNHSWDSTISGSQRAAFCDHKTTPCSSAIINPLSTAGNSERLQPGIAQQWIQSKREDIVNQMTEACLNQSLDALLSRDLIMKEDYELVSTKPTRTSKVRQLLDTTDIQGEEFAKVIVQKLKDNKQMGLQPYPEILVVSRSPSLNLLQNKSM
TLR4-MyD88 BLA: blocks binding of human TLR4 to MyD88; actives 0.18% (n = 200,000); HeLa CL3-4 TLR4/MyD88 BLA complementation, FRET ratio; inhibition, % at 8.4 µM; O00206+Q99836; in the data active = inhibition above about 25%;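 note: 0% = vehicle and 100% = reference inhibitor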
TLR9-MyD88 block: inhibitors of human TLR9-MyD88 binding | Q9NR96+Q99836 | CHO BLA complementation TLR9-MyD88, CCF4 FRET ratio | inhibition, % at 4.98 µM | actives 0.21% (n = 340,000);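 active = inhibition above the mean over all tested compounds plus 3 SD, cut at about 21% in these data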;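 note: 0% = DMSO only wells and 100% = clavulanate BLA inhibitor control wells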
CHOP UPR activ: activators of apoptotic arm of unfolded protein response (CHOP) | CHO-CHOP luciferase reporter, UPR activation, luminescence; percent of tunicamycin response over DMSO baseline | activation, % at 10 µM | actives 0.34% (n = 330,000);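 active = at 10 µM dose, activation of 40% or more, normalized to positive control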;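 note: 100% = tunicamycin at 10 µg/mL and 0% = DMSO alone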
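Evaluation: % reporter activation, DMSO baseline versus tunicamycin full activation; System: CHO-CHOP luciferase reporter cell line; Input: 500 cells/well; Incubation: 6 h compound treatment, 37 °C; Measured by: Steady-Glo luciferase luminescence; Dosing: one dose, 10 µM in 0.5% DMSO; Buffer or medium: F12 medium, 10% FBS; Benchmarks: positive tunicamycin 10 µg/mL, negative DMSO alone.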
CHOP inhibitor: blocks CHOP induction under ER stress. actives 3.8% (n = 220,000). CHO-K1 CHOP-promoter luciferase, tunicamycin-induced, 15-18 h. AID 2732. inhibition, % at 10 µM;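 active = compounds that reduced the stress-induced luciferase reporter signal by more than about 70% of percent inhibition, limit read from the data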;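 note: 0% = tunicamycin plus vehicle and 100% = wells without tunicamycin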
XBP1 UPR activ: activators of adaptive arm of unfolded protein response (XBP1) | CHO-XBP1 luciferase reporter, IRE1-XBP1 UPR activation, luminescence; percent of tunicamycin response, DMSO as zero | activation, % at 20 µM | actives 0.33% (n = 330,000) | AID 463104;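 active = versus positive control, 20 µM dose yields 30% or more activation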;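 note: 100% = tunicamycin at 10 µg/mL and 0% = DMSO only wells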
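Material: CHO cell line with stable XBP1 luciferase reporter; buffer or medium: F12 medium containing 10% fetal bovine serum; compound: single point, 20 µM final compound, 1% DMSO; incubation: 6 h treatment, 37 °C; measured by: glow luminescence from Steady-Glo reagent; evaluation: activation, % of tunicamycin; control set: tunicamycin high, DMSO low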
TLR4 MyD88 cnf: confirmation of human TLR4-MyD88 binding inhibitors; actives 50% (n = 350); HeLa CL3-4 BLA complementation, CCF4 FRET ratio; shares compounds with TLR4-MyD88 BLA; inhibition, % at 8.4 µM;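 active = mean inhibition across three repeat runs above about 25% carried over from the earlier screen, limit read from the data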;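 note: plate controls were DMSO only for no effect and clavulanic acid blocking BLA at full dose for full effect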
BLA inhibitor ct: inhibits beta-lactamase activity, counter-screen to TLR4-MyD88 binding inhibitors | actives 63% (n = 350) | AID 1237 | HeLa BLA reporter, CCF4 FRET ratio | shares compounds with TLR4-MyD88 BLA | inhibition, % at 8.4 µM;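 active = mean inhibition over three repeats above about 26% taken from the earlier screen, limit read from the data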;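 note: HeLa cells stably expressing beta-lactamase reporter as counterscreen for TLR4-MyD88 inhibitors; 0% = DMSO and 100% = clavulanic acid full inhibition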
* marks the source's active call; other numbers are inactive results; x = not tested or not shown.

SMILES	NOD2 RIPK2 PPI	TLR4-MyD88 BLA	TLR9-MyD88 block	CHOP UPR activ	CHOP inhibitor	XBP1 UPR activ	TLR4 MyD88 cnf	BLA inhibitor ct
O=C(/C=C/c1ccccc1)N1CCC[C@H]1CO	-3.2	-4.0	7.0	3.6	7.5	0.3	x	x
Cc1cc(NC(=O)CCN2C(=O)/C(=C\c3ccccc3Cl)SC2=S)no1	5.0	-3.7	-8.7	-1.8	80.9*	1.0	x	x
CC(=O)Nc1sc2c(c1C(c1cccc(Cl)c1)N1CCN(CCO)CC1)CCCC2 (centres undefined)	-0.6	-7.2	0.1	0.6	38.1	-0.3	x	x
COc1ccc(CCNC(=O)C2CCCN(S(C)(=O)=O)C2)cc1 (centres undefined)	-1.4	x	-3.0	-0.4	x	-2.2	x	x
COc1cc2c3nnc(-c4ccc(F)cc4)c-3cn(Cc3cccc(F)c3)c2cc1OC	-9.1	25.6*	-4.9	0.8	-38.8	-0.6	15.9	49.9*
CC(C)c1nc(N2CCN(C(=O)c3ccco3)CC2)c(C#N)c2c1COC(C)(C)C2	0.4	x	-4.3	0.7	x	-5.6	x	x
CCCCCCCn1c2c(c(=N)c3c1CCC3)CCCC2	-6.9	25.6*	6.7	x	62.1	x	20.8	25.5*
O=C(Nc1ccc2oc(-c3cccnc3)nc2c1)c1ccc([N+](=O)[O-])o1	-0.2	29.9*	4.4	x	-59.7	x	15.7	8.4
Cn1c(-c2ccc(C=O)s2)nc2c3ccccc3c3ccccc3c21	8.3	47.4*	0.5	1.5	3.9	4.6	39.9*	61.4*
CCCCCCn1c(=O)[nH]c2nc3cc(N)ccc3nc2c1=O	x	25.1*	x	x	8.9	x	29.6*	45.3*
O=C1N=c2ccccc2=C1c1sc(Nc2cccc(O)c2)nc1O	-0.6	x	-14.9	5.8	x	2.1	x	x
Cc1ccccc1OCCCCc1c(C)n[nH]c1C	3.9	-7.7	-8.1	2.4	85.3*	-0.1	x	x
CN(C)c1nc(N/N=C/c2c[nH]c3ccccc23)nc(N2CCOCC2)n1	-6.8	-11.1	0.8	4.1	-30.0	-0.5	x	x
CC1(C(=O)NCc2ccc3c(c2)OCO3)CCN1C(=O)Cc1ccc(Cl)cc1Cl (centres undefined)	-1.7	x	x	x	x	x	x	x
S=C(Nc1ccc(Cl)cc1)NC1CCCCC1	-7.6	x	-5.6	0.4	13.1	5.0	x	x
CCc1cccc2c(N=O)c(O)[nH]c12	3.3	4.5	19.6	-2.0	8.1	-2.4	x	x
N#Cc1cccc(NC(=O)CSc2ccc3c4c(cccc24)C(=O)c2ccccc2-3)c1	13.0	53.8*	20.5	x	-7.1	x	35.5*	65.3*
CCCCn1nc(-c2ccccc2)c2nc3ccccc3nc21	x	49.1*	x	-2.5	23.1	-1.5	46.8*	49.5*
CCc1cccc(NC(=O)CS(=O)Cc2nc(-c3ccc(C)cc3)oc2C)c1 (centres undefined)	0.6	6.3	-7.1	0.0	92.8*	-1.6	x	x
Oc1ccc2ccccc2c1/C=N/Nc1nnc(-c2ncc[nH]2)c2ccccc12	0.9	33.0*	-6.4	-1.5	79.5*	2.2	21.7	49.7*
OCCCc1nc2n(n1)C(c1ccccc1Cl)C=C(c1cccs1)N2 (centres undefined)	71.8*	32.2*	50.6*	-0.1	-7.5	-1.3	19.4	51.6*
COC(=O)c1ccc(/C=C/C(=O)c2ccc(OC)c(OC)c2)cc1	7.4	3.1	5.9	0.9	-29.1	-5.6	x	x
Cc1ccc(C)c(NS(=O)(=O)c2ccc(OCC(=O)NCc3ccco3)cc2)c1	2.7	26.4*	2.5	1.7	0.8	-1.8	3.3	1.0
N#Cc1sc2nc(-c3cccs3)cc(-c3ccc(F)cc3)c2c1N	12.1	26.2*	26.1*	0.8	39.5	4.4	38.9*	62.5*
CC(=O)NS(=O)(=O)c1ccc(NC(=S)NC(=O)COc2ccccc2C)cc1	-12.3	33.6*	-1.2	-0.9	26.6	-5.3	-12.9	7.1
SMILES	NOD2 RIPK2 PPI	TLR4-MyD88 BLA	TLR9-MyD88 block	CHOP UPR activ	CHOP inhibitor	XBP1 UPR activ	TLR4 MyD88 cnf	BLA inhibitor ct
CCn1cc(C(=O)O)c(=O)c2cc3c(cc21)OCO3	x	-3.8	x	0.6	-6.8	-4.7	x	x
CN(C)CCCN(C(=O)COc1ccccc1)c1nc2ccc(F)cc2s1	7.5	3.0	5.1	-0.1	21.3	-2.4	x	x
COc1ccccc1C(=O)N(Cc1nc(-c2ccc(Cl)cc2)no1)C(C)C	2.6	-3.5	4.8	-1.8	74.5*	-2.9	x	x
CCCC1Cc2nc(N3CCCCC3)c(C#N)cc2CO1 (centres undefined)	-2.8	25.8*	4.8	1.5	61.7	-2.0	-11.4	6.2
Cc1ccc(S(=O)(=O)NC(C(=O)Oc2ccc3c(C(F)(F)F)cc(=O)oc3c2)c2ccccc2)cc1 (centres undefined)	-0.1	38.1*	2.5	1.0	63.7	-0.3	31.4*	62.1*
O=C(COc1ccc(-c2ccccc2)cc1)N/N=C/c1cc(O)ccc1Br	9.4	-10.4	-7.3	2.3	81.5*	-5.4	x	x
Cc1ccc(SCc2ccc(C(=O)N3CCCC3)cc2)cc1	1.0	-2.3	6.9	4.3	-11.5	8.4	x	x
Cc1cc(SCC(=O)N/N=C/c2ccc(O)cc2O)c(C)cc1Br	-2.2	0.4	-0.8	-2.2	87.7*	-1.9	x	x
CC(=O)Nc1ccc(-c2csc(Nc3ccccn3)n2)cc1	-2.3	x	6.4	6.8	-28.2	1.4	x	x
CN(C)C=Nc1c(Br)cc(Br)c2nonc12	-1.4	25.2*	6.2	-0.7	39.5	3.5	21.2	35.4*
O=C(CCCOc1ccc(Cl)cc1Cl)NCCCO	-1.5	-5.4	-18.1	0.5	31.5	-1.3	x	x
Cc1cc(/C=C2\Sc3ccccc3N2C)cc(C)[n+]1CC1CCCO1 (centres undefined)	-0.3	36.4*	x	6.5	62.2	2.3	22.6	41.1*
Cc1ccccc1-c1noc(-c2ccc(Cl)cc2)n1	2.9	3.8	-4.1	4.2	-32.0	4.6	x	x
COc1ccc(S(=O)(=O)n2ccnc2C)c(C)c1C	1.7	x	-1.9	-2.1	x	-2.5	x	x
Cc1ccc(-c2cc(Cc3ccncc3)c(=O)[nH]n2)cc1	8.0	x	x	-2.1	15.0	-2.5	x	x
Cc1cc(C)n(CCCNC(=O)CCNS(=O)(=O)c2ccccc2C(F)(F)F)n1	-7.7	x	2.1	-1.5	x	0.0	x	x
O=[N+]([O-])c1ccc(N/N=C/c2cn(-c3ccccc3)nc2-c2ccccc2)cc1	9.6	37.7*	14.2	4.4	14.4	1.9	37.6*	74.6*
O=C(CCCc1ccccc1)c1ccc2c(c1)OCCO2	1.6	25.5*	-7.2	-9.5	88.9*	-8.5	-1.8	0.7
